Measurements of several laboratories.
Protocols differ between the studies behind these lines.
SPHK2: Sphingosine kinase 2 (SPHK2, Homo sapiens, UniProt Q9NRA0)
SIRT1: NAD-dependent protein deacetylase sirtuin-1 (SIRT1, Homo sapiens, UniProt Q96EB6)
XDH: Xanthine dehydrogenase/oxidase (XDH, Bos taurus, UniProt P80457)
SLC7A5: Large neutral amino acids transporter small subunit 1 (SLC7A5, Homo sapiens, UniProt Q01650)
Adra1b: Alpha-1B adrenergic receptor (Adra1b, Rattus norvegicus, UniProt P15823)

Compound	target	effect on	action	technique	concentration	inhibition [%]
CC(C)CCn1c(SCC(=O)Nc2ccccc2C(F)(F)F)nc2nccnc2c1=O	Phosphatidylinositol 4-kinase beta (PI4KB, Homo sapiens, UniProt Q9UBF8)	enzyme activity	inhibitor		10 µM	< 20
COc1ccc(CCc2ccc(-c3noc([C@@H]4CCCN4C(=N)N)n3)cc2C(F)(F)F)cc1	SPHK2	enzyme activity	inhibitor	radiometric	0.3 µM	45
CCCCCCCCCCCCCC(=O)NNCCC[C@H](NC(=O)OCc1ccccc1)C(=O)N[C@@H](Cc1c[nH]c2ccccc12)C(=O)NC(C)C	SIRT1	enzyme activity	inhibitor		100 µM	10
O=Cc1ccc(O)cc1	XDH	enzyme activity	inhibitor	absorbance	200 µg/mL	6.5
CCOCCOCCNC(=S)NCCCC[C@H](NS(C)(=O)=O)C(=O)N[C@H](C)C(=O)N[C@@H](CCCNC(=N)N)C(N)=O	SIRT1	enzyme activity	inhibitor		100 µM	12
O=C(CSc1nc2nccnc2c(=O)n1CCc1ccccc1)Nc1ccccc1	SPHK2	enzyme activity	inhibitor		10 µM	< 20
OCCc1ccc(O)cc1	XDH	enzyme activity	inhibitor	absorbance	100 µg/mL	7.9
[H]/N=C(\N)N1CCC[C@H]1c1nc(-c2ccc(OCC=CCCCC)c(C(F)(F)F)c2)no1	SPHK2	enzyme activity	inhibitor	radiometric	0.3 µM	48
CCCC1CC(=O)c2cc(Cl)cc(Br)c2O1 (centres unmarked)	SIRT1	enzyme activity	inhibitor	fluorescence	200 µM	6.4
CCCCCCCCCCCCNC(=S)NCCCC[C@H](NC(=O)OCc1ccccc1)C(=O)N[C@@H](Cc1c[nH]c2ccccc12)C(=O)N[C@@H](CCNC(=N)N)C(N)=O	SIRT1	enzyme activity	inhibitor		1 µM	30
O=C(NC1CCC1)[C@H](Cc1c[nH]c2ccccc12)NC(=O)[C@H](CCCCNC(=S)NCc1cc(O)no1)NS(=O)(=O)c1cccc(F)c1	SIRT1	enzyme activity	inhibitor		30 µM	49
CCCCCCCC1CC(=O)c2cc(Cl)cc(Br)c2O1 (centres unmarked)	SIRT1	enzyme activity	inhibitor	fluorescence	200 µM	7.5
CCCC(=S)NCCCC[C@H](NS(C)(=O)=O)C(=O)N[C@H](C)C(=O)N[C@@H](CCCNC(=N)N)C(N)=O	SIRT1	enzyme activity	inhibitor		10 µM	14
NC(CCNC(=O)c1ccccc1)C(=O)O (centres unmarked)	SLC7A5	transporter uptake	inhibitor	radiometric	200 µM	8.6
O=C(c1ccc(F)cc1)N(Cc1ccccc1)C1CCCCC1	Adra1b	cell-free assay			10 µM	4
O=C(O)c1ccc(O)cc1	XDH	enzyme activity	inhibitor	absorbance	200 µg/mL	17.9
CCCCCC1CC(=O)c2cc(Cl)cc(Br)c2O1 (centres unmarked)	SIRT1	enzyme activity	inhibitor	fluorescence	200 µM	6.2
CCCCCCCCCCCCNC(=S)NCCCC[C@H](NC(=O)OCc1ccccc1)C(=O)N[C@@H](Cc1c[nH]c2ccccc12)C(=O)N[C@@H](CCCCN)C(N)=O	SIRT1	enzyme activity	inhibitor		10 µM	71
O=C(Nc1ccc(S(=O)(=O)N2CCC(Cl)CC2)cc1)c1ccc([N+](=O)[O-])o1	Adra1b	ligand displacement		radioligand	10 µM	13
CCCCCC1CC(=O)c2cccc(Br)c2O1 (centres unmarked)	SIRT1	enzyme activity	inhibitor	fluorescence	200 µM	7.1
O=C(CO)c1ccc(O)c(O)c1	XDH	enzyme activity	inhibitor	absorbance	200 µg/mL	43.3
CCCCCC1CC(=O)c2cc(OC)ccc2O1 (centres unmarked)	SIRT1	enzyme activity	inhibitor	fluorescence	200 µM	10.3
N=C(N)N1CCC[C@H]1c1nc(-c2ccc(CCC3CC3)c(C(F)(F)F)c2)no1	SPHK2	enzyme activity	inhibitor	radiometric	0.3 µM	32
NC(CNC(=O)c1ccccc1)C(=O)O (centres unmarked)	SLC7A5	transporter uptake	inhibitor	radiometric	200 µM	4.6

Compound	target	effect on	action	technique	concentration	inhibition [%]
CCCCCC1CCc2cc(Cl)cc(Br)c2O1 (centres unmarked)	SIRT1	enzyme activity	inhibitor	fluorescence	200 µM	-5.2
C[C@@H](NC(=O)[C@H](CCCCNC(=O)C(F)(F)F)NS(C)(=O)=O)C(=O)N[C@@H](CCCNC(=N)N)C(N)=O	SIRT1	enzyme activity	inhibitor		100 µM	14
O=C(O)c1ccc(O)c(O)c1	XDH	enzyme activity	inhibitor	absorbance	100 µg/mL	9.5
NC(CCOC(=O)c1ccccc1)C(=O)O (centres unmarked)	SLC7A5	transporter uptake	inhibitor	radiometric	200 µM	11
[H]/N=C(\N)N1CCC[C@H]1c1nc(-c2ccc(OCC=Cc3ccc(F)cc3)c(C(F)(F)F)c2)no1	SPHK2	enzyme activity	inhibitor	radiometric	0.3 µM	57
CC(C)C1CC(=O)c2cc(Cl)cc(Br)c2O1 (centres unmarked)	SIRT1	enzyme activity	inhibitor	fluorescence	200 µM	2.8
O=C1C=C(c2ccc(O)c(O)c2)CO1	XDH	enzyme activity	inhibitor	absorbance	100 µg/mL	17.2
O=C(COc1ccc2cc(C(=O)Nc3ccccc3)ccc2c1)NCc1ccc(O)c(O)c1	Signal transducer and activator of transcription 5B, SH2 (STAT5B, Homo sapiens, UniProt P51692)	ligand displacement		FP	100 µM	-2
O=Cc1c[nH]c2ccccc12	XDH	enzyme activity	inhibitor	absorbance	200 µg/mL	13.1
CCc1ccc(CCc2ccc(-c3noc([C@@H]4CCCN4C(=N)N)n3)cc2C(F)(F)F)cc1	SPHK2	enzyme activity	inhibitor	radiometric	0.3 µM	63
N[C@@H](CCCCNC(=O)c1ccccc1)C(=O)O	SLC7A5	transporter uptake	inhibitor	radiometric	200 µM	38
CCCCCC=CCOc1ccc(-c2noc([C@@H]3CCCN3C(=N)N)n2)cc1C(F)(F)F (mixture of isomers)	SPHK2	enzyme activity	inhibitor	radiometric	0.3 µM	40
CN(C)C1CCN(CC#Cc2nn(C3CCCC3)c3nc(NCc4ccccc4)ncc23)C1 (centres unmarked)	Protein kinase C theta type (PRKCQ, Homo sapiens, UniProt Q04759)	enzyme activity	inhibitor	FRET	10 µM	13
CSSc1ccccc1C(=O)O	Procathepsin L (CTSL, Homo sapiens, UniProt P07711)	enzyme activity	inhibitor	fluorescence	20 µM	93
CCCCCC1CC(=O)c2cc([N+](=O)[O-])ccc2O1 (centres unmarked)	SIRT1	enzyme activity	inhibitor	fluorescence	200 µM	4.7
OCCc1ccc(O)c(O)c1	XDH	enzyme activity	inhibitor	absorbance	200 µg/mL	12.5
[H]/N=C(\N)N1CCC[C@H]1c1nc(-c2ccc(OCC=Cc3ccccc3C(F)(F)F)c(C(F)(F)F)c2)no1	SPHK2	enzyme activity	inhibitor	radiometric	0.3 µM	0
CCCCCCCCNC(=S)NCCCC[C@H](NS(C)(=O)=O)C(=O)N[C@H](C)C(=O)N[C@@H](CCCNC(=N)N)C(N)=O	SIRT1	enzyme activity	inhibitor		10 µM	71
O=C1CC(CCNC(=S)NCCCC[C@H](NS(=O)(=O)c2cccc(F)c2)C(=O)N[C@@H](Cc2c[nH]c3ccccc23)C(=O)NC2CCC2)=NO1	SIRT1	enzyme activity	inhibitor		10 µM	22
CCCCCCCCCCCCNC(=S)NCCCC[C@H](NC(=O)OCc1ccccc1)C(=O)N[C@@H](Cc1c[nH]c2ccccc12)C(=O)N[C@@H](CCC(=O)O)C(N)=O	SIRT1	enzyme activity	inhibitor		1 µM	28
CCCCNC(=S)NCCCC[C@H](NS(=O)(=O)c1cccc(F)c1)C(=O)N[C@@H](Cc1c[nH]c2ccccc12)C(=O)NC1CCC1	SIRT1	enzyme activity	inhibitor		1 µM	> 95
[H]/N=C(\N)N1CCC[C@H]1c1nc(-c2ccc(OCC=Cc3ccc(C(F)(F)F)cc3)c(C(F)(F)F)c2)no1	SPHK2	enzyme activity	inhibitor	radiometric	0.3 µM	75
N[C@@H](Cc1ccc(OC(=O)c2ccccc2)cc1)C(=O)O	SLC7A5	transporter uptake	inhibitor	radiometric	200 µM	49
